Laboratory results taken from the array DNA melting data of Ke et al. (doi:10.1101/2024.01.08.574731).

What was measured:
[1] = folding enthalpy; higher = less favourable; fluorescence melt of hairpins on a sequencing array, two-state fit; details: sodium 0.088 M
In short: (§1)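 Hairpins were imaged by Cy3 fluorescence on a sequenced MiSeq flow cell with annealed Cy3 and quencher oligos, in 50 mM Na-HEPES pH 8.0, 25 mM NaCl, in 2.5 °C steps up to 60 °C. Bootstrapped two-state fits of normalised signals gave melting temperature and folding enthalpy. Four replicates were combined by inverse variance, and fitted temperatures were raised by 9.35 °C to match UV melts.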

[2] = melting temperature; fluorescence melt of hairpins on a sequencing array, two-state fit, raised by 9.35 °C to match UV melts; details: sodium 0.088 M
In short: as §1

Sequence	folding enthalpy [1] [kcal/mol]	Tm [2] [°C]
GTGTGCGAAAGCAGTCAC ((((((....)))..)))	-16.5	38.5
GATCGTTTCTACGATC ((((((....))))))	-43	55.8
AGGAAGAAATTCCT (((((....)))))	-11.9	28.9
GTTAGCGAAAGCTAGAAC ((((((....)))..)))	-10	31.5
GTGCCTCCGAAAGGACAC (((..(((....))))))	-8.63	52.4
GTCAATCGAAAGATAGAC (((.(((....))).)))	-28.2	43.5
GATTGGGGAAACCCAATC (((((((....)))))))	-41	61
GTATTTCGAAAGAATAC (((.(((....))))))	-14.1	31.1
GGCTACCGAAAGGTCGCC (((.(((....))).)))	-39.2	58.6
GGCTTCGAAAGAAGGGCC ((((((....)))..)))	-19.6	40.4
GCTGAGCGAAAGCACGGC ((.(.((....)).).))	-21.5	56.8
GCTCACGAAAGTGATAGC ((((((....)))..)))	-17.4	47.4
GCAATTGGAAACAATTAC (.(((((....))))).)	-15.1	30.6
GTTTGTGGAAACATGAAC (((..((....))..)))	-21.9	31.6
GTATCGGGAAACCGACAC ((.((((....)))).))	-19.5	39.3
GCTTGGCGAAAGCCATGC ((.((((....)))).))	-27.2	65.4
GAAGACGGAAACGTTTTC (((.(((....))).)))	-32.6	41.1
GCTTGTGGAAACACAAAC (.(((((....))))).)	-13.8	36.3
GAAACCGGAAACGGCTTC (((.(((....))).)))	-23.6	42

Sequence	folding enthalpy [1] [kcal/mol]	Tm [2] [°C]
GGTTTTGGAAACAGAACC ((((.((....)).))))	-36.7	42.1
GCACACGAAAGTGCATGC ((((((....)))..)))	-14.4	42.1
GGGCGTGGAAACGCGCCC (((((.(....).)))))	-22.5	68.3
GATCGATTCCTCGATC ((((((....))))))	-41.2	52.3
GAATAGGGAAACCTGTTC (((.(((....))).)))	-30.6	38.2
GCTCGGCGAAAGCCAGC (((.(((....))))))	-17.4	62.9
GCCTGGCGAAAGCAGGGC (((..((....))..)))	-26.7	65.6
GCGATTAGTCGC ((((....))))	-26.7	51.4
GATCAATCAATTGATC ((((((....))))))	-36	45
GGGCGGGGAAACTCGCCC (((((.(....).)))))	-41.3	67.4
GATCAGTTTCTGATC ((((((...))))))	-43.7	50.8
GGAGCAGGAAACTGTTCC (((.(((....))).)))	-29.5	48
GCTGATGGAAACATCAAC (.(((((....))))).)	-21	36
GTTGACGGAAACGTCGAC ((.((((....)))).))	-43.4	54.8
GATTGACGAAAGTCTATC (((.(((....))).)))	-26.2	46.1
GGTTGCGCGAAAGCGACC (((..(((....))))))	-18	42.8
GCCACGCGAAAGCGTCGC ((.((((....)))).))	-16.1	60.2
GCACCGCCGAAAGGCTGC (((..(((....))))))	-14.7	38.9
GACTTCGAAAGAAGTC ((((((....))))))	-38.8	62
